Measured values from different studies.
Lines come from different studies, so protocols differ.

Compound	test system	setting	Vd
COc1cc(C(=O)N2CCC(N3CCN(C)CC3)CC2)ccc1Nc1ncc2c(n1)N(C)c1ccccc1C(=O)N2C	mouse, plasma	intravenous, 1 mg/kg	1.71 L/kg
CNC(=O)c1cc(OC)cc2c(N3CCc4c(cc(Cn5ccnc5)cc4-c4cn(C)nc4C(F)(F)F)C3=O)ccnc12	male CD-1 mouse, plasma	intravenous, 3 mg/kg	0.4 L/kg
COc1nc(-c2cc(C)c(N[C@@H](C)c3c(F)cc(F)cc3F)nn2)ccc1-n1cnc(C)c1	male CD-1 mouse, plasma	intravenous, 1 mg/kg, single dose	1.52 L/kg
CN1CCN(CC2CCN(c3nccc4[nH]c(-c5cc(F)cc(F)c5)nc34)CC2)CC1	BALB/c mouse, blood	intravenous, 2 mg/kg	37 L/kg
C=CC(=O)N1CC2CC(n3nc(-c4ccc(C(=O)Nc5ccccn5)cc4)c4c(N)ncnc43)CC2C1 (stereo not drawn)	male BALB/c mouse, plasma	intravenous, 1 mg/kg	0.67 L/kg
CC[C@H](C)[C@@H]1NC(=O)[C@@](C)(NC(=O)[C@H](CCCNC(=N)N)NC(=O)[C@H](CC(C)C)NC(=O)[C@@H](NC(=O)[C@H](CCC(N)=O)NC(=O)[C@H](CC(C)C)NC(C)=O)[C@@H](C)O)CCCC=CCCC[C@@](C)(C(=O)N[C@@H](CC(C)C)C(=O)N[C@@H](Cc2ccc3ccccc3c2)C(N)=O)NC(=O)[C@H](CCCNC(=N)N)NC(=O)[C@H](CCC(N)=O)NC1=O	male BALB/c mouse, plasma	intravenous, 5 mg/kg	0.0692 L/kg
CC(C)(C)c1ccc(O)c(CN(Cc2cc(C(C)(C)C)ccc2O)C2CCC(NC(N)=O)CC2)c1 (stereo not drawn)	male C57BL/6 mouse, plasma	intraperitoneal, 25 mg/kg, single dose	5.6 L
CNCCN(C)c1cc(C#N)cc(CCc2cc(C)cc(N)n2)c1	male BALB/c mouse, brain	intravenous, 2 mg/kg	44 L/kg
Cc1ccc2cncc(N3CCc4c(cc(Cn5ccnc5)cc4-c4cn(C)nc4C(F)(F)F)C3=O)c2c1	male CD-1 mouse, plasma	intravenous, 3 mg/kg	0.8 L/kg
CCNc1nc2c(c(N3CC(=O)Nc4cc(OC)ccc43)n1)CCC2	female C57BL/6 mouse, plasma	intravenous, 4 mg/kg, single dose	4.7 L/kg
COc1nc(-c2cc(C)c(N[C@@H](C)c3ccc(F)cc3)nn2)ccc1-n1cnc(C)c1	male CD-1 mouse, plasma	intravenous, 1 mg/kg, single dose	1.02 L/kg
COc1cc(OC)c2nccc(N3CCc4c(cc(Cn5ccnc5)cc4-c4cn(C)nc4C(F)(F)F)C3=O)c2c1	male CD-1 mouse, plasma	intravenous, 3 mg/kg	2 L/kg
